Assay results taken from ChEMBL document CHEMBL4359813, “Synthesis and antimycobacterial activity of imidazo[1,2-b][1,2,4,5]tetrazines” (2019).
≈ marks a conversion by molar mass, not a printed value. Calls of active or inactive are those of the source. The calls are words filed in the database; no cut-off is given here.

Tests used:
[1] = test system: Mycolicibacterium smegmatis MC2 155; assay: Inhibition of STPK in Mycobacterium smegmatis MC2 155 expressing aminoglycoside phophotransferase-8 assessed as growth inhibition at 100 nmol/disk after 18 hrs in presence of kanamycin by paper disk method
[2] = test system: Mycobacterium tuberculosis; assay: Antimycobacterial activity against Mycobacterium tuberculosis H37Rv in liquid medium; format: functional
Method in brief: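 M. tuberculosis H37Rv; MIC determined in liquid medium on the automated Bactec MGIT 960 system.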

[3] = test system: Mycolicibacterium smegmatis; assay: Antimycobacterial activity against Mycobacterium smegmatis MC2 155 in liquid medium after 48 hrs by two-fold serial dilution method; format: functional; settings: MC2 155, 48 h
Method in brief: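 M. smegmatis mc2 155 grown overnight in Lemco-Tw broth, diluted 1:200 in fresh broth. […] Top wells could carry 4% DMSO. Incubated 48 h at 37 °C with shaking at 250 rpm. MIC is the lowest concentration with no visible growth.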

[4] = test system: Mycolicibacterium smegmatis; assay: Antimycobacterial activity against Mycobacterium smegmatis MC2 155 in solid medium by two-fold serial dilution method; format: functional
Method in brief: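 M290 soybean-casein agar plates carried two-fold compound dilutions, 8–64 or 8–128 µg/ml, some with extra 20 or 25 µg/ml plates.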

[5] = test system: Mycolicibacterium smegmatis; assay: Antimycobacterial activity against Mycobacterium smegmatis atR9 in liquid medium after 48 hrs by two-fold serial dilution method; format: functional; settings: atR9, 48 h
Method in brief: (§1)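 M. smegmatis resistant mutants were isolated on M290 agar containing 3.5-4× MIC of the test compound at 30°C and resistance was reconfirmed. MIC was then run in Lemco-Tw broth (Tween-80 0.05%). An overnight culture was diluted 1:200, and two-fold serial dilutions in DMSO were added. Plates were incubated at 37°C and 250 rpm for 48 h. MIC was read as the lowest concentration with no visible growth.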

[6] = test system: Mycolicibacterium smegmatis; assay: Antimycobacterial activity against Mycobacterium smegmatis atR14 in liquid medium after 48 hrs by two-fold serial dilution method; format: functional; settings: atR14, 48 h; method in brief: as §1
[7] = test system: Mycolicibacterium smegmatis; assay: Antimycobacterial activity against Mycobacterium smegmatis atR17 in liquid medium after 48 hrs by two-fold serial dilution method; format: functional; settings: atR17, 48 h; method in brief: as §1
[8] = test system: Mycolicibacterium smegmatis; assay: Antimycobacterial activity against Mycobacterium smegmatis atR19 in liquid medium after 48 hrs by two-fold serial dilution method; format: functional; settings: atR19, 48 h; method in brief: as §1
[9] = test system: Mycolicibacterium smegmatis; assay: Antimycobacterial activity against Mycobacterium smegmatis atR1 in liquid medium after 48 hrs by two-fold serial dilution method; format: functional; settings: atR1, 48 h; method in brief: as §1
[10] = test system: Mycolicibacterium smegmatis; assay: Antimycobacterial activity against Mycobacterium smegmatis atR8 in liquid medium after 48 hrs by two-fold serial dilution method; format: functional; settings: atR8, 48 h; method in brief: as §1
[11] = test system: Mycolicibacterium smegmatis; assay: Antimycobacterial activity against Mycobacterium smegmatis atR10 in liquid medium after 48 hrs by two-fold serial dilution method; format: functional; settings: atR10, 48 h; method in brief: as §1
[12] = test system: Mycolicibacterium smegmatis; assay: Antimycobacterial activity against Mycobacterium smegmatis atR11 in liquid medium after 48 hrs by two-fold serial dilution method; format: functional; settings: atR11, 48 h; method in brief: as §1
[13] = test system: Mycolicibacterium smegmatis; assay: Antimycobacterial activity against Mycobacterium smegmatis atR33 in liquid medium after 48 hrs by two-fold serial dilution method; format: functional; settings: atR33, 48 h; method in brief: as §1
[14] = test system: Mycolicibacterium smegmatis; assay: Antimycobacterial activity against Mycobacterium smegmatis atR37 in liquid medium after 48 hrs by two-fold serial dilution method; format: functional; settings: atR37, 48 h; method in brief: as §1
[15] = test system: Mycolicibacterium smegmatis; assay: Antimycobacterial activity against Mycobacterium smegmatis atR40 in liquid medium after 48 hrs by two-fold serial dilution method; format: functional; settings: atR40, 48 h; method in brief: as §1
[16] = test system: Mycolicibacterium smegmatis; assay: Antimycobacterial activity against Mycobacterium smegmatis atR2 in liquid medium after 48 hrs by two-fold serial dilution method; format: functional; settings: atR2, 48 h; method in brief: as §1
[17] = test system: Mycolicibacterium smegmatis; assay: Antimycobacterial activity against Mycobacterium smegmatis atR1 assessed as decrease in drug resistance development at 300 nmol/disc after 2 to 3 days by paper disc method; format: functional, organism-based
Method in brief: (§2)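 Mutant M. smegmatis strains were grown in Middlebrook 7H9/OADC/Tween/glycerol to OD600 1.2. Cultures were diluted 1:9:10 (culture:water:M290) and overlaid on M290 agar. Commercial or impregnated paper discs were applied and plates incubated 2–3 days at 37 °C. Inhibition halos were measured to 1 mm, run in triplicate, mean ± SD.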

[18] = test system: Mycolicibacterium smegmatis; assay: Antimycobacterial activity against Mycobacterium smegmatis atR2 assessed as decrease in drug resistance development at 300 nmol/disc after 2 to 3 days by paper disc method; format: functional, organism-based; method in brief: as §2
[19] = test system: Mycolicibacterium smegmatis; assay: Antimycobacterial activity against Mycobacterium smegmatis atR11 assessed as decrease in drug resistance development at 300 nmol/disc after 2 to 3 days by paper disc method; format: functional, organism-based; method in brief: as §2
[20] = test system: Mycolicibacterium smegmatis; assay: Antimycobacterial activity against Mycobacterium smegmatis atR8 assessed as decrease in drug resistance development at 300 nmol/disc after 2 to 3 days by paper disc method; format: functional, organism-based
Method in brief: (§3)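 Drug-resistant M. smegmatis mc2 155 mutants, isolated on M290 agar with 3.5-4× MIC of compound and resistance re-confirmed, grown in Middlebrook 7H9 (OADC, 0.1% Tween-80, 0.4% glycerol) to OD600 1.2. Diluted 1:9:10 culture:water:M290 and poured as top layer on M290 agar. Impregnated paper discs applied; 37 °C for 2–3 days. Halos measured to nearest 1 mm; triplicates, mean ± SD versus control strain.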

[21] = test system: Mycolicibacterium smegmatis; assay: Antimycobacterial activity against Mycobacterium smegmatis atR10 assessed as decrease in drug resistance development at 300 nmol/disc after 2 to 3 days by paper disc method; format: functional, organism-based; method in brief: as §2
[22] = test system: Mycolicibacterium smegmatis; assay: Antimycobacterial activity against Mycobacterium smegmatis atR14 assessed as decrease in drug resistance development at 300 nmol/disc after 2 to 3 days by paper disc method; format: functional, organism-based; method in brief: as §2
[23] = test system: Mycolicibacterium smegmatis; assay: Antimycobacterial activity against Mycobacterium smegmatis atR17 assessed as decrease in drug resistance development at 300 nmol/disc after 2 to 3 days by paper disc method; format: functional, organism-based; method in brief: as §2
[24] = test system: Mycolicibacterium smegmatis; assay: Antimycobacterial activity against Mycobacterium smegmatis atR19 assessed as decrease in drug resistance development at 300 nmol/disc after 2 to 3 days by paper disc method; format: functional, organism-based; method in brief: as §2
[25] = test system: Mycolicibacterium smegmatis; assay: Antimycobacterial activity against Mycobacterium smegmatis atR33 assessed as decrease in drug resistance development at 300 nmol/disc after 2 to 3 days by paper disc method; format: functional, organism-based; method in brief: as §2
[26] = test system: Mycolicibacterium smegmatis; assay: Antimycobacterial activity against Mycobacterium smegmatis atR37 assessed as decrease in drug resistance development at 300 nmol/disc after 2 to 3 days by paper disc method; format: functional, organism-based; method in brief: as §3
[27] = test system: Mycolicibacterium smegmatis; assay: Antimycobacterial activity against Mycobacterium smegmatis atR40 assessed as decrease in drug resistance development at 300 nmol/disc after 2 to 3 days by paper disc method; format: functional, organism-based; method in brief: as §3
[28] = test system: Mycolicibacterium smegmatis MC2 155; assay: Inhibition of STPK in Mycobacterium smegmatis MC2 155 expressing aminoglycoside phophotransferase-8 assessed as growth inhibition at 5 nmol/disk after 18 hrs in presence of kanamycin by paper disk method
[29] = test system: Mycolicibacterium smegmatis MC2 155; assay: Inhibition of STPK in Mycobacterium smegmatis MC2 155 expressing aminoglycoside phophotransferase-8 assessed as growth inhibition at 50 nmol/disk after 18 hrs in presence of kanamycin by paper disk method
[30] = test system: Mycolicibacterium smegmatis; assay: Antimycobacterial activity against Mycobacterium smegmatis atR33 assessed as decrease in drug resistance development at 10 ug/disc after 2 to 3 days by paper disc method; format: functional, organism-based; method in brief: as §2
[31] = test system: Mycolicibacterium smegmatis; assay: Antimycobacterial activity against Mycobacterium smegmatis atR37 assessed as decrease in drug resistance development at 10 ug/disc after 2 to 3 days by paper disc method; format: functional, organism-based; method in brief: as §3
[32] = test system: Mycolicibacterium smegmatis; assay: Antimycobacterial activity against Mycobacterium smegmatis atR9 assessed as decrease in drug resistance development at 10 ug/disc after 2 to 3 days by paper disc method; format: functional, organism-based; method in brief: as §3
[33] = test system: Mycolicibacterium smegmatis; assay: Antimycobacterial activity against Mycobacterium smegmatis atR10 assessed as decrease in drug resistance development at 10 ug/disc after 2 to 3 days by paper disc method; format: functional, organism-based; method in brief: as §2

Structure (SMILES) | MIC [2] [µM] | MIC [3] [µM] | MIC [4] [µM] | MIC [5] [µg/mL] | MIC [6] [µg/mL] | MIC [7] [µg/mL] | MIC [8] [µg/mL] | MIC [9] [µg/mL] | MIC [10] [µg/mL] | MIC [11] [µg/mL] | MIC [12] [µg/mL] | MIC [13] [µg/mL] | MIC [14] [µg/mL] | MIC [15] [µg/mL] | MIC [16] [µg/mL] | Activity [17] | Activity [18] | Activity [19] | Activity [20] | Activity [21] | further results
Cc1cc(C)n(-c2nnc3ncc(SCc4ccccc4)n3n2)n1 | 3 (≈ 1.01 µg/mL) | 94.8 (≈ 32 µg/mL) | 59.3 (≈ 20 µg/mL) | > 64 | > 64 | > 64 | > 64 | > 64 | > 64 | > 64 | > 64 | > 64 | > 64 | > 64 | > 64 | inactive | inactive | inactive | inactive | inactive | inhibition zone (IZ) [1]: 13.7 mm; Activity [22]: inactive; Activity [23]: inactive; Activity [24]: inactive; Activity [25]: inactive; Activity [26]: inactive; Activity [27]: inactive
Cc1cc(C)n(-c2nnc3nc(-c4ccccc4)c(SC(C)C)n3n2)n1 | – | – | – | – | – | – | – | – | – | – | – | – | – | – | – | – | – | – | – | – | inhibition zone (IZ) [28]: 11 mm
Cc1cc(C)n(-c2nnc3ncc(SC(C)C)n3n2)n1 | 3.5 (≈ 1.01 µg/mL) | 221 (≈ 64 µg/mL) | 221 (≈ 64 µg/mL) | 256 (≈ 885 µM) | 256 (≈ 885 µM) | 256 (≈ 885 µM) | 256 (≈ 885 µM) | 512 (≈ 1770 µM) | 512 (≈ 1770 µM) | 512 (≈ 1770 µM) | 512 (≈ 1770 µM) | 512 (≈ 1770 µM) | 512 (≈ 1770 µM) | 512 (≈ 1770 µM) | 1020 (≈ 3540 µM) | inactive | inactive | inactive | inactive | inactive | inhibition zone (IZ) [29]: 13.3 mm; Activity [22]: inactive; Activity [23]: inactive; Activity [24]: inactive; Activity [25]: inactive; Activity [26]: inactive; Activity [27]: inactive
C[C@@H](O)[C@H]1C(=O)N2C(C(=O)O)=C(SCCNC=N)C[C@H]12 | – | – | – | – | – | – | – | – | – | – | – | – | – | – | – | – | – | – | – | – | Activity [30]: inactive; Activity [31]: inactive; Activity [32]: inactive; Activity [33]: inactive
CCC(CCCO)Sc1cnc2nnc(-n3nc(C)cc3C)nn12 (stereo not given) | – | – | – | – | – | – | – | – | – | – | – | – | – | – | – | – | – | – | – | – | inhibition zone (IZ) [28]: 9.3 mm
